Results reported in ChEMBL document CHEMBL3525985, “Regiospecificity and stereospecificity of human UDP-glucuronosyltransferases in the glucuronidation of estriol, 16-epiestriol, 17-epiestriol, and 13-epiestradiol” (Drug Metab Dispos, 2013).
One block for each molecule: values may come before it.

Columns and labels:
Format in all cases: ADME
Conditions in all cases: recombinant enzyme
[1] = target: T1, UDP-glucuronosyltransferase 2B15 (Homo sapiens, UniProt P54855); experiment: Drug metabolism assessed as recombinant human C-terminal […]-mediated 17-epiestriol-3-glucuronide formation at 200 uM after 15 to 60 mins by HPLC analysis in presence of UDPGA
T1 sequence (P54855 whole entry): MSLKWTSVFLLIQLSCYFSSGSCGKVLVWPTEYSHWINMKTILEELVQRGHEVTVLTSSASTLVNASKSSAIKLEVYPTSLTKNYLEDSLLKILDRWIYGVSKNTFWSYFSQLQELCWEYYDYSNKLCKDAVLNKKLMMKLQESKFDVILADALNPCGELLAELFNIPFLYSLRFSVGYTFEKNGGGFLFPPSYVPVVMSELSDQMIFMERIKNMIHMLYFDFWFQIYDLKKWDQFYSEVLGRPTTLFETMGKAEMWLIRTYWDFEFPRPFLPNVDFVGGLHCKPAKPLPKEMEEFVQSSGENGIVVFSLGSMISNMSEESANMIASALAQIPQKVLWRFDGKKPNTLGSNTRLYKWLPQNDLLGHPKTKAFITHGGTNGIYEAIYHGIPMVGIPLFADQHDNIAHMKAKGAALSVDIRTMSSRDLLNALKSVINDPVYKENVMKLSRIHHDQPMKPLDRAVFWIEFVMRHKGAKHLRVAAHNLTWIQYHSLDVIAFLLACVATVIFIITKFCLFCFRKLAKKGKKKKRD

[2] = target: T2, UDP-glucuronosyltransferase 2B17 (Homo sapiens, UniProt O75795); experiment: Drug metabolism assessed as recombinant human C-terminal His-tagged UGT2B17-mediated 17-epiestriol glucuronide metabolite formation after 15 to 60 mins by HPLC analysis in presence of UDPGA
T2 sequence (O75795 whole entry): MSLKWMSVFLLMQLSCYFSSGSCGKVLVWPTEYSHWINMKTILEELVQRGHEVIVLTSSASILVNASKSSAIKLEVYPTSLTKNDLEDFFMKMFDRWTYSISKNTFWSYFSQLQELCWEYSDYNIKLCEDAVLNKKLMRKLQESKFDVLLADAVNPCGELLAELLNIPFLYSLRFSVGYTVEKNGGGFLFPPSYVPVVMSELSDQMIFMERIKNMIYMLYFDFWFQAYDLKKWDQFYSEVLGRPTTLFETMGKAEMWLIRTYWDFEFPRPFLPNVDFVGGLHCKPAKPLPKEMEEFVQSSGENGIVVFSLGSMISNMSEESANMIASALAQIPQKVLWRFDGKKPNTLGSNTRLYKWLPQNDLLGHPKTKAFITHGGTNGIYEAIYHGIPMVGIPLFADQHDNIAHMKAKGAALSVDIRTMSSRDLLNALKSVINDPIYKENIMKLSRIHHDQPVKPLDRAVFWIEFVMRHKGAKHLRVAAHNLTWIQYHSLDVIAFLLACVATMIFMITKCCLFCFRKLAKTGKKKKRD

[3] = target: T3, UDP-glucuronosyltransferase 2A1 (Homo sapiens, UniProt P0DTE4); experiment: Drug metabolism assessed as recombinant human C-terminal His-tagged UGT2A1-mediated 13-epiestradiol-3-glucuronide/13-epiestradiol-17-glucuronide formation at 200 uM after 15 to 60 mins by HPLC analysis in presence of UDPGA
T3 sequence (P0DTE4 whole entry): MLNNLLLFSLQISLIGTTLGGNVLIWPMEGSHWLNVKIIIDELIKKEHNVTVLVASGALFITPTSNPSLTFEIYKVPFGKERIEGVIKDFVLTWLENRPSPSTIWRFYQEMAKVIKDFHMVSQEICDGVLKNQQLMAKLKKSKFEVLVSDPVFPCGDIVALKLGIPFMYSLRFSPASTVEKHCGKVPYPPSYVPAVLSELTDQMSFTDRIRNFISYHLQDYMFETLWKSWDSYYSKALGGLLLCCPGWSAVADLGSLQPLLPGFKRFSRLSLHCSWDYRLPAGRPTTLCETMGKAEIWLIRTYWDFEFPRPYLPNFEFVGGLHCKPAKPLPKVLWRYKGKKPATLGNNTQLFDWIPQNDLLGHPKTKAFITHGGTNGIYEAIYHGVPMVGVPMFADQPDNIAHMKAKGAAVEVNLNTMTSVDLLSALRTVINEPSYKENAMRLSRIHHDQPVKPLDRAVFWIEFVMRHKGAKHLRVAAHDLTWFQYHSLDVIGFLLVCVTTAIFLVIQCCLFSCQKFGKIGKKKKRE
Method in brief: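 Screening at a single substrate concentration of 200 μM, in triplicate. The reaction used 5 or 50 µg of UGT-enriched insect cell membranes in 50 mM phosphate pH 7.4 with 10 mM MgCl₂ and 5 mM UDPGA, 10% final DMSO. Incubation was 15–60 min at 37°C. Perchloric acid stopped the reaction and supernatants were analysed by HPLC. Controls lacked UDPGA. Rates were normalized to relative UGT expression level.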

[4] = target: T4, UDP-glucuronosyltransferase 1A8 (Homo sapiens, UniProt Q9HAW9); experiment: Drug metabolism assessed as recombinant human C-terminal His-tagged UGT1A8-mediated 16-epiestriol-3-glucuronide formation after 15 to 60 mins by Michaelis-Menten equation analysis in presence of UDPGA
T4 sequence (Q9HAW9 whole entry): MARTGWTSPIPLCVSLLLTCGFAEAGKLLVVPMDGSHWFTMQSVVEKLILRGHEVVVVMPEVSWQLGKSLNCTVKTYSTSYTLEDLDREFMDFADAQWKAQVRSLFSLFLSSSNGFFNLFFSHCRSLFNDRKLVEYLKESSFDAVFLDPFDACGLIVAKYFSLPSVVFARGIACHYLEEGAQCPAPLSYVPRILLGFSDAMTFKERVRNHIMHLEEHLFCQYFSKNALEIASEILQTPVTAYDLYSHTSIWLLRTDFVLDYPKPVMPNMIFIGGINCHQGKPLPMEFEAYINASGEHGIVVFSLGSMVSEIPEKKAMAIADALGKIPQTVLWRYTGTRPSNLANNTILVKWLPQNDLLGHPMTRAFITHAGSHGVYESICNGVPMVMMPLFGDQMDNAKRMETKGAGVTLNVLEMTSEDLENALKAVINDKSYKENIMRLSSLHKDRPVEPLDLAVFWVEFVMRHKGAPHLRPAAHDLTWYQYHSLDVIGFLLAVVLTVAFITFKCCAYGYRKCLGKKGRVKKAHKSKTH

[5] = target: T1, UDP-glucuronosyltransferase 2B15; experiment: Drug metabolism assessed as recombinant human C-terminal […]-mediated estradiol-3-glucuronide/estradiol-17-glucuronide formation at 200 uM after 15 to 60 mins by HPLC analysis in presence of UDPGA
[6] = target: T3, UDP-glucuronosyltransferase 2A1; experiment: Drug metabolism assessed as recombinant human C-terminal His-tagged UGT2A1-mediated estriol-16-glucuronide formation after 15 to 60 mins by Michaelis-Menten equation analysis in presence of UDPGA

Compound: C[C@]12CC[C@@H]3c4ccc(O)cc4CC[C@H]3[C@@H]1C[C@@H](O)[C@H]2O
- Drug metabolism [1]: metabolite_detected
- Drug metabolism [2]: metabolite_not_detected

Compound: C[C@@]12CC[C@@H]3c4ccc(O)cc4CC[C@H]3[C@@H]1CC[C@@H]2O
- Drug metabolism [3]: metabolite_detected

Compound: C[C@]12CC[C@@H]3c4ccc(O)cc4CC[C@H]3[C@@H]1C[C@H](O)[C@@H]2O [EPIESTRIOL]
- Drug metabolism [4]: 0.5 pmol/min/mg

Now from value to molecule:

- Drug metabolism [5]: metabolite_detected
Compound: C[C@]12CC[C@@H]3c4ccc(O)cc4CC[C@H]3[C@@H]1CC[C@@H]2O [ESTRADIOL]

- Drug metabolism [6]: 4 pmol/min/mg
Compound: C[C@]12CC[C@@H]3c4ccc(O)cc4CC[C@H]3[C@@H]1C[C@@H](O)[C@@H]2O [ESTRIOL]
